Key:
Format in all cases: cell-based
mTRPV3 T665A = target: T1, mTRPV3 T665A (Mus musculus, UniProt Q8K424, T665A); assay: whole-cell patch-clamp of mTRPV3 T665A mutant in HEK293 cells; conditions: compound 50 μmol/L; 2-APB; compared with WT mTRPV3
T1 sequence (Q8K424 1-791 T665A): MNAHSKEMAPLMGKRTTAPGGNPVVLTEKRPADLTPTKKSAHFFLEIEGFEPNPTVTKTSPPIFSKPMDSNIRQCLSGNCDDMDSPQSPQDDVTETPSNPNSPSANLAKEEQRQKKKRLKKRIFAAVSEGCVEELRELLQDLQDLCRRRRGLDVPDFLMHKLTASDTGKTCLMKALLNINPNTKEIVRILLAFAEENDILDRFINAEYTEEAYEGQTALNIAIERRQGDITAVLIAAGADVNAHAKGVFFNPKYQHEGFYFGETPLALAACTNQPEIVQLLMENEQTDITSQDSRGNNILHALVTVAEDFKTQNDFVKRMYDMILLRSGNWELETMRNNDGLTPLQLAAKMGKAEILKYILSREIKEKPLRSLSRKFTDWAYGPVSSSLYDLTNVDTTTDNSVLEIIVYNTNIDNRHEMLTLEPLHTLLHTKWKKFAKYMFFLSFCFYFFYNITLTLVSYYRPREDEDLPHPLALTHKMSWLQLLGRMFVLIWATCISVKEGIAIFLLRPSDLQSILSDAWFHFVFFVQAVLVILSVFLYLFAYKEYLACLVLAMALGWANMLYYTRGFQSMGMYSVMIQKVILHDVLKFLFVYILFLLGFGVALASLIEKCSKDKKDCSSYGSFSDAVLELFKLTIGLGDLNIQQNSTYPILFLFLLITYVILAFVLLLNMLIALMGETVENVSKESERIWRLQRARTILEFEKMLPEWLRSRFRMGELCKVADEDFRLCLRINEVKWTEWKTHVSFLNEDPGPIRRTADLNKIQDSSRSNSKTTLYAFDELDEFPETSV
Summary of the method: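 Mouse Trpv3 point mutants were made by site-directed mutagenesis, sequence-verified, and transiently expressed in HEK293 cells alongside wild-type mTRPV3. Whole-cell ramp recordings (−100 to +100 mV, 500 ms, holding 0 mV) were made at 22–24 °C. Currents were activated by 2-APB, and inhibition by 50 μmol/L test compound in the presence of 2-APB was compared with wild type; n = 3–8.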

hTRPA1 = hTRPA1 (Homo sapiens, UniProt O75762); assay: whole-cell patch-clamp of TRPA1 currents in HEK293 cells; conditions: compound 50 μmol/L; current evoked by AITC 300 μmol/L
Sequence of hTRPA1 (O75762 whole entry, the tested form may be a part): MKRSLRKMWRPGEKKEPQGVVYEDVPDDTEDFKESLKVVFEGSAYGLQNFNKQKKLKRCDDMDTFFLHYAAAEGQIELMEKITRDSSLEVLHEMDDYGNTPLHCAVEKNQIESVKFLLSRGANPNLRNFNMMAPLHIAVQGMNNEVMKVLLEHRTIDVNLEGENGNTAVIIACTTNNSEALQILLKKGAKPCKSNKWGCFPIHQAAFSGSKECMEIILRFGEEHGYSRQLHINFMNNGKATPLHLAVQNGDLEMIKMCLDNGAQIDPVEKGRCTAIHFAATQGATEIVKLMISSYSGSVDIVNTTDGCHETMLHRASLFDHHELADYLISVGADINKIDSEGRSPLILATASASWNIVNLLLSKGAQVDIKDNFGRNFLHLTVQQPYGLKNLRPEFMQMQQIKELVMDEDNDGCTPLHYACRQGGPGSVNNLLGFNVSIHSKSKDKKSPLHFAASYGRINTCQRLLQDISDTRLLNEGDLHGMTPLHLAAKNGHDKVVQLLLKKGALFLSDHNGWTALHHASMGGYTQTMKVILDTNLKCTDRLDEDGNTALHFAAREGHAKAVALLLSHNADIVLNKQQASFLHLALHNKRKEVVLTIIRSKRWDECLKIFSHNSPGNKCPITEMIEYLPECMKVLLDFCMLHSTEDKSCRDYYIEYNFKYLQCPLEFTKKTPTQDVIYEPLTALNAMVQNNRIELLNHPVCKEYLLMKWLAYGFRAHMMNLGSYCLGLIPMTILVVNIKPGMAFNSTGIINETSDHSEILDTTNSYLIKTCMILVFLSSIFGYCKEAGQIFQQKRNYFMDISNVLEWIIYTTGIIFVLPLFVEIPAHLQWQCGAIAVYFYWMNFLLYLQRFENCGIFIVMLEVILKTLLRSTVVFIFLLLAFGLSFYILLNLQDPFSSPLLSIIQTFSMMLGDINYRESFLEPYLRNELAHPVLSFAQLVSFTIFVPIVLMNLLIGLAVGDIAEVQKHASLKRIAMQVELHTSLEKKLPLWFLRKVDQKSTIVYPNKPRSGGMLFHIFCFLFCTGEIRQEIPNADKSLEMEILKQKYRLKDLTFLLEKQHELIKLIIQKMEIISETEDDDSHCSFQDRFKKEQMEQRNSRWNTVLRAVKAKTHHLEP
Summary of the method: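 Human channel cDNAs were transiently transfected into HEK293 cells with Lipofectamine 2000. EGFP-positive cells were recorded whole-cell 18 h later at 22–24 °C with ~4.0 MΩ fire-polished pipettes. Cells were held at 0 mV with 500-ms ramps from −100 to +100 mV every 2 s. Test compound in perfusion solution was co-applied with agonist, and average current inhibition was summarised; n = 4–6.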

hTRPV3 = target: T2, hTRPV3 (Homo sapiens, UniProt Q8NET8); assay: whole-cell patch-clamp of hTRPV3 currents expressed in HEK293 cells; conditions: for inhibition of hTRPV3 channel current activated by 2-APB: compound 50 μmol/L, agonist 2-APB 50 μmol/L, n = 5; for Hill coefficient: inhibition of hTRPV3 currents evoked by 2-APB 50 μmol/L
T2 sequence (Q8NET8 1-790): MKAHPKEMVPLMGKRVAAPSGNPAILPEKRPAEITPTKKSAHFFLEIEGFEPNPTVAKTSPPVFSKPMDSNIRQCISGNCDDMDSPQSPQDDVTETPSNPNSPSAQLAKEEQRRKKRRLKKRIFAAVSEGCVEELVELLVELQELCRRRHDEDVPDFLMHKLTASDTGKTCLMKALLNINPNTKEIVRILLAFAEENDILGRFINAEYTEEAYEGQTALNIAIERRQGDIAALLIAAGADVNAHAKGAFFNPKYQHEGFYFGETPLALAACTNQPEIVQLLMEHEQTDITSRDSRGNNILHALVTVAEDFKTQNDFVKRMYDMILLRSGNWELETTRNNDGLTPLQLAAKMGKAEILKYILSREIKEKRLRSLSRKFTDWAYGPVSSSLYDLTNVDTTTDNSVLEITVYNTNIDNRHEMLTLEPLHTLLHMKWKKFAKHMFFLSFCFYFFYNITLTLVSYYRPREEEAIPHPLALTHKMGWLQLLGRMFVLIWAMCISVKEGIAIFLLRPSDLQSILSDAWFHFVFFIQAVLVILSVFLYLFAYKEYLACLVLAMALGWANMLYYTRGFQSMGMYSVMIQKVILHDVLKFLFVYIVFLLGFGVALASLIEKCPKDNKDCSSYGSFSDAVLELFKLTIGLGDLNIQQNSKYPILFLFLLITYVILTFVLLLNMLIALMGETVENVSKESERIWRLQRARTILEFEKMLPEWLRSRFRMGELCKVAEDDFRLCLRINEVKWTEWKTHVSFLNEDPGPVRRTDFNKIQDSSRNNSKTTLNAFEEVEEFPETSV
Summary of the method: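 Whole-cell currents were recorded from hTRPV3-transfected HEK293 cells (EGFP-identified, 18 h post-transfection) at 22–24 °C. Cells were held at 0 mV and ramped from −100 to +100 mV over 500 ms every 2 s. Currents were activated by 50 μmol/L 2-APB; test compound was added at 50 μmol/L or at 0.01–100 μmol/L. Outward current at +80 mV was fitted to a Hill equation for IC50; n = 5–8.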

Row | Compound | effect of mutation on compound-induced inhibition of mTRPV3 currents (mTRPV3 T665A) | inhibition of TRPA1 current (hTRPA1) | inhibition of hTRPV3 channel current activated by 2-APB (hTRPV3) | better potency of IAB versus IAA (hTRPV3; from hTRPV3 IC50 values) | Hill coefficient (hTRPV3)
1 | O=C(/C=C/c1ccc(O)c(O)c1)O[C@@H]1[C@H](O)C[C@@](O)(C(=O)O)C[C@H]1OC(=O)/C=C/c1ccc(O)c(O)c1 [IAB, isochlorogenic acid B] | no obvious effect | no inhibitory effect | ~86.4 ± 3.3% | 3 fold | 0.53
2 | O=C(/C=C/c1ccc(O)c(O)c1)O[C@@H]1C[C@](O)(C(=O)O)C[C@@H](OC(=O)/C=C/c2ccc(O)c(O)c2)[C@H]1O [IAA, isochlorogenic acid A] | no obvious effect | no inhibitory effect | about 80.8 ± 2.1% |  | 0.50

Reference: paper PMC8897028 (Acta Pharmaceutica Sinica. B, 2021)
